Source: PubChem BioAssay
Sampled rows, rich in hits. Any-hit rate of the full collection: about 2.8%.
PGE2 EP2 inh = EP2 receptor (human) inhibition | C6 glioma cells expressing human EP2, cAMP TR-FRET; cells stimulated with saturating PGE2 | inhibition, % at 25 µM | 260,000 tested, 0.52% active | AID 1422;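 active = percent inhibition above 40 after rounding to a whole number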;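 note: rat C6 glioma host cells with rolipram phosphodiesterase inhibitor present; the protocol text gives 20 µM as final concentration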
EP2 modulator = modulators of human EP2 prostaglandin E2 receptor; P43116; EP2-expressing cells, cAMP HTRF FRET, PGE2 co-stimulation; induction, % at 25 µM; 260,000 tested, 0.83% active;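 active = compounds whose cAMP rise, as percent of the full-agonist control response, exceeds 60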;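 note: rat C6 glioma line stably carrying human EP2 under a CMV promoter; the protocol text gives 20 µM as final concentration; 100% = response of wells given 1 µM PGE2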
NPY Y2 blocker = blocks the human neuropeptide Y Y2 receptor; P49146; NPY-Y2 expressing cells, antagonist mode; inhibition, % at 2.7 µM; 140,000 tested, 0.99% active; in the data active = inhibition above about 17%;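 note: 0% = vehicle with agonist challenge and 100% = reference antagonist with challenge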
Target sequence (P49146 whole entry, looked up): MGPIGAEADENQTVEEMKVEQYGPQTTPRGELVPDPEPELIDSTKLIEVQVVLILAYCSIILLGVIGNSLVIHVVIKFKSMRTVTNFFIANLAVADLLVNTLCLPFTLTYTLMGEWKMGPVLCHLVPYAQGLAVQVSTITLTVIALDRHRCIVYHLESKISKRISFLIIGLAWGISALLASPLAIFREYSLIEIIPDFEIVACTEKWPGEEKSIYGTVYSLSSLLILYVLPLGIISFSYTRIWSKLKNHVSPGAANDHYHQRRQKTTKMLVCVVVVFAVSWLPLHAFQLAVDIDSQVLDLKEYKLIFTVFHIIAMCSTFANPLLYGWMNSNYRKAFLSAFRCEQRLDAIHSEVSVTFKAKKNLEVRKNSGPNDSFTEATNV
NPY-Y1 antag = NPY-Y1 (human) receptor antagonism. 200,000 tested, 1% active. inhibition, % at 3.6 µM. HEK293-CNG Y1 cells, membrane potential fluorescence; NPY at EC95, then isoproterenol. AID 1040. P25929;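 active = inhibition above the campaign mean inhibition of all tested compounds plus 3 SD, cut at about 20% in these data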;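 note: 0% = DMSO wells given NPY plus isoproterenol and 100% = isoproterenol alone without NPY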
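Assay system: HEK293 Y1/CNG channel cell line; Doses: single compound dose of 3.6 µM, 0.4% DMSO; Timing: dye 3 h, compound 60 min room temperature, stimulation 45 min; Technique: Membrane-potential fluorescent dye readout; Measure: % inhibition of NPY effect.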
NPY-Y2 PAM-ag = potentiates or activates human NPY-Y2 receptor; P49146; activation, % at 3.6 µM; 220,000 tested, 0.45% active; cells expressing NPY-Y2, potentiator/agonist read-out; in the data active = activation above about 27%;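 note: cells stimulated with NPY near EC25 plus isoproterenol at EC100; 0% = vehicle plus submaximal agonist and 100% = vehicle plus saturating agonist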
NPY-Y1 PAM-ag = potentiators or agonists of human neuropeptide Y receptor Y1. P25929. NPY-Y1 expressing cells, potentiator/agonist activation. activation, % at 3.6 µM. 220,000 tested, 0.37% active; in the data active = activation above about 33%, passing the limit was not always enough;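 note: cells stimulated with NPY at EC10 then isoproterenol at EC100; 0% = low agonist plus stimulus and 100% = saturating agonist plus stimulus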
NPY-Y1 antag ct = counter-screen for NPY-Y2 antagonists: human NPY-Y1 antagonism. AID 1256. inhibition, % at 3.6 µM. cell-based NPY-Y1 antagonism counterscreen. 710 tested, 19% active. shares compounds with NPY Y2 blocker; in the data active = inhibition above about 20%;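 note: cells challenged with NPY then isoproterenol with cAMP sensed through a CNG channel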
NPY2 antag conf = human NPY-Y2 antagonism, confirmation; shares compounds with NPY Y2 blocker; HEK293 NPY-Y2 CNG channel, membrane potential fluorescence; inhibition, % at 2.8 µM; 710 tested, 32% active; AID 1257;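 active = mean inhibition of triplicate wells above the hit cutoff set in the primary screen, cut at about 17% in these data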;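 note: 0% = DMSO with NPY challenge and 100% = BIIE0246 high control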
* = called active by the depositor; . = no result shown.

SMILES	PGE2 EP2 inh	EP2 modulator	NPY Y2 blocker	NPY-Y1 antag	NPY-Y2 PAM-ag	NPY-Y1 PAM-ag	NPY-Y1 antag ct	NPY2 antag conf
Clc1ccc(-c2nnc(CSc3nnc(-c4cccs4)n3Cc3ccccc3)o2)cc1	8	18	25*	15	19	-12	23*	5
CCOc1ccc(CNCCNC(=O)c2nonc2N)cc1	9	-2	.	2	-2	-8	.	.
O=C(COC(=O)/C=C/c1ccc(Cl)cc1)Nc1ccc2c(c1)OCCO2	8	-17	17*	6	7	3	14	12
c1ccc(C(c2ccccn2)c2ccccn2)cc1	8	6	2	-3	8	17	.	.
O=C1CSC(c2nn(-c3ccccc3)cc2-c2cc3ccccc3oc2=O)N1Cc1ccco1 (configuration not stated)	10	19	18*	7	-20	-39	2	7
Cc1nnc(SCC(=O)Nc2nc(-c3ccc(Cl)cc3)cs2)s1	22	-6	.	.	.	.	.	.
COc1ccc(CNC(=O)C(c2ccncc2)N(C(=O)Cc2cccs2)c2ccccc2)cc1 (configuration not stated)	8	-4	2	0	8	6	.	.
CCOC(=O)Cn1c(S(=O)(=O)Cc2ccccc2Cl)nc(-c2ccccc2)c1-c1ccccc1	7	51	24*	12	-22	-21	12	9
Cc1ccc(/C=C/C(=O)N2CCc3ccccc3C2)cc1	.	30	24*	17	-20	-11	12	13
S=C(Nc1ccc(Br)cc1)N1CCn2cccc2C1c1cccnc1 (configuration not stated)	7	-97	.	-6	1	28	.	.
Cc1cc(-c2cc(N)c(=O)n(CC(=O)Nc3ccc4c(c3)OCO4)n2)c(C)o1	9	-71	.	.	.	.	.	.
O=C(Nc1ccc(Cl)cc1)c1csc(-c2ccccc2)n1	3	39	20*	20	-45	-50	20	23*
COc1nccnc1NS(=O)(=O)c1ccc(NC(=S)NC(=O)c2ccc(F)c(F)c2)cc1	7	-9	0	1	-8	16	.	.
Cc1cccc2cc(C#N)c(SCC(=O)Nc3ccccc3N3CCOCC3)nc12	12	25	0	-1	11	-9	.	.
O=C(O)CCCNC1=NCCN1	9	-16	.	.	.	.	.	.
Cc1ccc(-c2cc(C(=O)Nc3cc(C)on3)c3ccccc3n2)cc1	15	14	6	3	1	-26	.	.
O=C(CN1CCN(c2ccc(O)cc2)CC1)NC(c1ccccc1)c1ccccc1	20	25	4	10	2	-8	.	.
O=C(Nc1ccc(S(=O)(=O)NC2CCCC2)cc1)c1cnccn1	7	11	23*	2	-10	-4	1	9
COC(=O)c1cc2occc2n1Cc1nc(-c2ccccc2Cl)oc1C	11	49	20*	4	-5	4	13	20*
Cc1cc(C)n(-c2ncnc3sc(C)c(-c4ccccc4)c23)n1	8	15	.	.	.	.	.	.
O=C(/C=C/c1ccc2c(c1)OCO2)NCCSCc1cccc(Cl)c1	.	-43	18*	12	-35	-37	7	5
CCN=C1S/C(=C\c2cc(OCC)c(O)cc2Br)C(=O)N1CC	11	49	27*	15	7	-28	25*	43*
CCCCNC(=O)c1onc(CSc2cccc(C)c2)c1C(=O)O	13	7	21*	20	-32	-43	18	12
Cc1cc(C)n(-c2nc(NCC(C)O)c3c4c(sc3n2)COC(C)(C)C4)n1 (configuration not stated)	7	-14	0	3	-22	9	.	.
CCN(CC)S(=O)(=O)c1cc([N+](=O)[O-])ccc1N=Nc1c(O)[nH]c2ccccc12	6	5	-3	-4	4	10	.	.
SMILES	PGE2 EP2 inh	EP2 modulator	NPY Y2 blocker	NPY-Y1 antag	NPY-Y2 PAM-ag	NPY-Y1 PAM-ag	NPY-Y1 antag ct	NPY2 antag conf
CCOC(=O)Cn1c(S(=O)(=O)Cc2cccc(F)c2)nc(-c2ccccc2)c1-c1ccccc1	8	36	19*	16	-12	-18	17	9
CC(C)NCC(O)COCCOc1ccc(C(C)(C)C)cc1 (configuration not stated)	7	7	24*	5	-26	-47	3	9
Cc1ccc(-c2nn3c(C)nnc3s2)cc1NC(=O)c1ccc(-c2ccc(Cl)cc2Cl)o1	9	28	19*	4	-10	-14	22*	24*
CCOC(=O)c1c(-c2ccc(C)o2)csc1NC(=O)CSc1nnc(C)s1	4	25	18*	17	-22	-22	13	16
CN(C)CCCNS(=O)(=O)c1ccc(N2CCC(c3ccc(Cl)cc3)=N2)cc1	0	-33	18*	0	7	3	6	14
Clc1ccc(C2=Nn3c(nnc3-c3n[nH]c4c3CCC4)SC2)cc1Cl	9	23	67*	14	-30	-15	11	18*
Cc1nc(C)n(CCNC(=O)C2(C)CC(c3ccccc3)=NO2)n1 (configuration not stated)	6	-17	.	.	.	.	.	.
CCOC(=O)c1c(-c2ccc(C)o2)csc1NC(=O)CN1CCOCC1	11	33	6	4	-9	5	.	.
CC(C)Nc1nnc(Sc2ccc(Cl)cc2[N+](=O)[O-])s1	5	13	21*	8	-3	-10	0	10
O=C(OCCN1C(=O)c2ccccc2C1=O)c1cc(=O)[nH]c2ccccc12	9	-9	1	6	-11	-8	.	.
COC(=O)c1ccc(OC)c(CSc2nnc(COc3cccc(C)c3)o2)c1	4	-19	23*	4	-9	-25	17	12
Cc1cc(-c2ccccc2)c(C#N)c(=S)[nH]1	13	6	17*	7	-12	-34	5	7
O=C(NCCNS(=O)(=O)c1ccc(Cl)cc1)c1cc(OCC(F)(F)F)ccc1OCC(F)(F)F	4	-26	38*	-7	8	27	0	0
O=C(Cc1ccc(Cl)cc1)Nc1ccc(NC(=O)c2ccccc2)cc1	5	14	21*	11	10	22	0	2
O=C(Cc1ccc(Br)cc1)OCC(=O)c1ccc2c(c1)OCCO2	8	-4	17*	13	-12	2	6	10
Cc1cc2c(cc3c(=O)n(CC(=O)N4CCCC4)nc(C)n32)o1	6	4	.	.	.	.	.	.
Cc1csc(NC(=O)CSc2nc(C3CC3)nc3sc(C)c(C)c23)n1	13	31	.	.	.	.	.	.
CCNC(=S)N(Cc1cc2ccc(OC)cc2[nH]c1=O)CC1CCCO1 (configuration not stated)	13	-41	.	.	.	.	.	.
C=CCN1C(=O)/C(=c2/s/c(=C3/Sc4ccc(OC)cc4N3C)c(=O)n2C)SC1=S	9	2	.	.	.	.	.	.
